APJ antagonist – antagonists of human APJ apelin receptor | P35414 | CHO-K1 APJ beta-arrestin complementation, luminescence | inhibition, % at 20 µM | actives 0.32% (n = 330,000);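 active = inhibition above about 40% at 20 µM, limit read from the data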;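 also: cells challenged with 10 nM apelin-13 agonist together with compound; plate controls were apelin-13 plus DMSO wells for no effect and DMSO wells lacking apelin-13 for full effect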
Target sequence (P35414 whole entry, looked up): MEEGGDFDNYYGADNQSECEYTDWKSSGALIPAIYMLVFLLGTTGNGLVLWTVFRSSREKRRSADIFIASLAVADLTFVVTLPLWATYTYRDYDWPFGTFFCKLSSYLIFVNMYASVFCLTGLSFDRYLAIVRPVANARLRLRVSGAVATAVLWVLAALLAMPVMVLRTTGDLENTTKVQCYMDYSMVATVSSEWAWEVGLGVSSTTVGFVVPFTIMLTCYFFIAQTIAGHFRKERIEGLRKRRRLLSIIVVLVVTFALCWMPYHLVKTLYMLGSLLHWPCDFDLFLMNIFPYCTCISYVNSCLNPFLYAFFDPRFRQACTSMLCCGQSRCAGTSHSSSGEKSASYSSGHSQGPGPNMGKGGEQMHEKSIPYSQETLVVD
CCR6 antagonist – CCR6 (human) receptor antagonism; actives 0.49% (n = 340,000); P51684; inhibition, % at 20 µM; CHO-K1 CCR6 PathHunter beta-arrestin, luminescence, CCL20-stimulated;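 active = compounds whose inhibition of the agonist-driven luminescence signal at 20 µM reaches about 50%, limit read from the data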;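 also: cells stimulated with CCL20 at 14 nM final; plate controls were DMSO with CCL20 for no effect and DMSO without agonist for full effect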
APJ agonist – agonists of human APJ apelin receptor; CHO-K1 APJ PathHunter beta-arrestin, luminescence; 0% DMSO wells, 100% apelin; activation, % at 20 µM; actives 0.11% (n = 330,000);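 active = activation more than six SD over the plate average, tested at 20 µM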;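 also: 0% = DMSO alone and 100% = apelin-13 at 10 nM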
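Assay system: CHO-K1 cells stably expressing ProLink-tagged human APJ and arrestin–beta-gal acceptor. Compound dosing: 20 µM single point, 1% DMSO. Times: 16-18 h seeding, 90 min dark compound exposure, 60 min detection. Detection: beta-gal luminescence. Evaluation: APJ–arrestin association signal. Controls: negative DMSO alone, positive Apelin-13 at 10 nM.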
PfGluPho inh – PfG6PD (Plasmodium falciparum) enzyme inhibition; AID 504690; PfGluPho enzyme, NADPH resazurin-diaphorase fluorescence; inhibition, % at 20 µM; actives 0.78% (n = 350,000);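 active = inhibition reaching at least a set limit at 20 µM in the primary screen, cut at about 59% in these data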;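 also: 0% = DMSO wells with substrate and 100% = DMSO wells lacking glucose-6-phosphate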
CXCR6 block – blocks human CXCR6 beta-arrestin recruitment; O00574; CHO-K1 PathHunter CXCR6 beta-arrestin, luminescence; inhibition, % at 20 µM; actives 0.36% (n = 360,000); AID 602244; in the data active = inhibition above about 34%, passing the limit was not always enough;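 also: antagonist mode with CXCL16 agonist at 10 nM final; 0% = 10 nM CXCL16 with DMSO and 100% = unstimulated wells without agonist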
B2AR ag – agonists of human beta-2 adrenergic receptor inducing internalization. Am2.2-beta2AR cells, FAP receptor internalization, flow cytometry. actives 0.43% (n = 340,000). response, % (concentration not given with the values);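 active = response above a set limit, near 3 SD of response in nonfluorescent compounds, cut at about 42% in these data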
Beta2AR ag CP1 – activates human beta-2 adrenergic receptor. shares compounds with B2AR ag. Am2.2-beta2AR cells, FAP surface receptor, flow cytometry; active compounds read low. percent response (surface receptor), % at 10 µM. actives 25% (n = 1,100);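 active = surface receptor percent response at or below 58%, roughly 3 SD from nonfluorescent compounds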
B2AR FAP counter – fluorescence artifact in beta-2AR agonist FAP counterscreen | shares compounds with B2AR ag | Am2.2 cells, FAP fluorogen flow cytometry; active compounds read low | calls only at 10 µM | 1,100 tested, under 10 active | AID 588765;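 active = percent response below a set limit in fluorescence channel 1 and below 50% in channel 8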
Starred values were filed as active, the others as inactive; i = inactive; . = no result shown. Compounds with a hit are over-represented: about 1.7% of the library has one in this group of screens.

SMILES | APJ antagonist | CCR6 antagonist | APJ agonist | PfGluPho inh | CXCR6 block | B2AR ag | Beta2AR ag CP1 | B2AR FAP counter
CC12CCC(C(=O)Nc3nc4ccccc4s3)(OC1=O)C2(C)C (stereo unspecified) | 7 | 6 | -1 | 15 | -2 | -3 | . | .
C=CCSC1=N/C(=C\c2ccc3c(c2)OCO3)C(=O)S1 | 27 | 12 | -6 | -21 | 0 | 0 | . | .
COc1ccc(CN2C[C@H]3CCCN3c3cc(Br)ccc3S2(=O)=O)cc1 | . | 33 | . | 58 | 2 | 44* | 65 | i
CC(=O)Nc1cccc(NC(=O)c2cc3ccccc3o2)c1 | 1 | 8 | 0 | -3 | -14 | -4 | . | .
O=C(Nc1cccc(C(=O)N2CCCc3ccccc32)c1)c1ccccc1 | 3 | 19 | -4 | -10 | -2 | -5 | . | .
CCN(CC)S(=O)(=O)c1cccc(-n2c(O)c(C=Nc3ccccc3C(=O)O)c3ccccc3c2=O)c1 | -15 | -1 | 2 | -27 | -15 | 47* | 99 | i
CC(=O)N(C(C)=O)c1ncn(C)c1S(=O)(=O)Nc1ccccc1 | . | 6 | . | 1 | 0 | 0 | . | .
CN(Cc1nc2ccccc2c(=O)[nH]1)C(=O)COc1ccccc1Cc1ccccc1 | 3 | 17 | -4 | -5 | 6 | 0 | . | .
Cc1ccc(S(=O)(=O)N(C)CC(=O)NNC(=O)Cc2ccccc2F)cc1 | -6 | 9 | 0 | -23 | -3 | -13 | . | .
CCOC(=O)CSC1=C(C#N)C(c2ccc(C)o2)CC(=O)N1 (stereo unspecified) | -2 | -1 | -3 | -1 | -8 | 52* | 73 | i
Cn1c(=S)c2[nH]c(SCCN3CCCC3)nc2n(C)c1=O | 11 | 4 | -5 | 9 | 5 | -3 | 115 | i
CC(=O)Nc1cc(S(=O)(=O)Nc2ccccc2)c(C)cc1C | 0 | 10 | -4 | -13 | -7 | 47* | 115 | i
COC(=O)C1=C(C)N(Cc2ccccc2)C(=NCCc2cccnc2)N[C@H]1c1ccc(Br)cc1 | 13 | 10 | -1 | -7 | -1 | 47* | 85 | i
C/C(=N/NC(=O)CNc1ccc(C)cc1)c1ccc(Cl)cc1 | 8 | -8 | 0 | 2 | -11 | -4 | . | .
CC1CCCN(c2ccc([N+](=O)[O-])cc2C(=O)c2ccccc2)C1 (stereo unspecified) | 14 | 38 | -5 | 16 | 18 | 42* | 49* | i
CNc1cnc(-c2ccc(C(=O)N3CCOCC3)cc2)cn1 | . | . | . | . | 2 | . | . | .
CC1=NN(C(N)=S)C(=O)C1N=Nc1ccc(F)cc1 (stereo unspecified) | 8 | 33 | -5 | 10 | 10 | -2 | 49* | i
O=C(NCc1ccncc1)[C@@H]1CCCN1C(=O)[C@@H]1CCCN1C(=O)c1ccccc1 | . | . | . | . | -3 | . | . | .
CCCc1ccc(OCc2nc(-c3ccc(NC(=O)c4ccco4)cc3)no2)cc1 | 0 | -5 | -4 | -18 | -2 | 27 | 42* | i
CCCn1c2ccccc2c2nnc(SCC(=O)Nc3cc(C)on3)nc21 | 32 | 36 | -6 | 0 | 21 | 5 | . | .
Cc1ccc(CNc2nc(-c3cccnc3)nc3ccccc23)cc1 | -23 | 14 | 7 | 34 | 2 | -16 | 154 | i
Cc1ccc(Sc2ncccc2COC(=O)Nc2c(C)cccc2C)cc1 | -21 | 15 | -1 | 12 | 14 | 63* | 118 | i
O=C(c1cc(COc2ccc(F)cc2Cl)on1)N1CC2C[C@@H]3CC1C[C@H](C2)C3 | 2 | 16 | -1 | 7 | -21 | 87* | 23* | i
Cc1ccsc1/C=N/NC(=O)c1nnn(-c2nonc2N)c1C | -21 | 0 | -3 | 10 | 3 | -8 | . | .
CCC(/C=C1\Oc2ccc(OC)cc2N1C)=C\c1sc2ccccc2[n+]1CCCS(=O)(=O)[O-] | . | 41 | . | -22 | 9 | -23 | . | .
COc1ccc(C(=O)CCC(=O)Nc2ccc(N3CCCCC3)cc2)cc1OC | 2 | 14 | 1 | 3 | -4 | 72* | 98 | i

Screens deposited in PubChem BioAssay by several laboratories.
